Test results taken from ChEMBL document CHEMBL1132107, “Design and synthesis of water-soluble glucuronide derivatives of camptothecin for cancer prodrug monotherapy and antibody-directed enzyme prodrug therapy (ADEPT)” (J Med Chem, 1999).
In brackets after ≈: the same amount, converted by molar mass.

Experiments:
[1] = Cytotoxicity in the presence of beta-Glucuronidase (betaG, 5 micro g/ml) towards human cervical cells(CaSki); format: functional, cell-based
Procedure, shortened: (§1)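 Same 72 h [³H]thymidine-incorporation assay (1-1.5 × 10⁴ cells/well in RPMI/10% bovine serum, 37 °C, 5% CO₂), with β-glucuronidase added at 5 µg/mL alongside the drug concentration series. Controls were medium or 0.5% DMSO. IC50 was interpolated from log dose-response curves, as means of 1-3 experiments in triplicate.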

[2] = Cytotoxicity expressed as the concentration that inhibited incorporation of [3H]thymidine into cellular DNA of human cervical cells (CaSki); format: functional, cell-based
Procedure, shortened: (§2)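 Exponentially growing tumour cells, 1-1.5 × 10⁴ cells/well, in RPMI with 10% bovine serum plus penicillin/streptomycin, exposed 72 h (37 °C, 5% CO₂) to a drug concentration series. Drugs were dissolved in DMSO (≤0.5% final) or in medium. [³H]thymidine incorporation into DNA was read after PBS wash and trypsin harvest. IC50 was interpolated from log dose-response curves, as means of 1-3 experiments in triplicate.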

[3] = Solubility is determined at pH 4.0; format: physicochemical; conditions: buffer
Procedure, shortened: (§3)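 Excess solid was equilibrated 24 h at 25 °C in 100 mM phosphate buffer pH 4.0, or in βG buffer (acetic acid/bis-tris/triethanolamine) pH 7.0. Samples were filtered through 0.22 µm, diluted in mobile phase and quantified by C18 HPLC (45% MeOH/25 mM phosphate pH 2.55, fluorescence ex 397/em 482 nm) against calibration curves. Values are in mg/mL.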

COLO 205 [4] = test: Cytotoxicity expressed as the concentration that inhibited incorporation of [3H]thymidine into cellular DNA of human colorectal cells (COLO 205); format: functional, cell-based; procedure, shortened: as §2
COLO 205 [5] = test: Cytotoxicity in the presence of beta-Glucuronidase (betaG, 5 micro g/ml) towards human colorectal cells(COLO 205); format: functional, cell-based; procedure, shortened: as §1
HepG2 [6] = test: Cytotoxicity in the presence of beta-Glucuronidase (betaG, 5 micro g/ml) towards human hepatocellular cells (HepG2); format: functional, cell-based; procedure, shortened: as §1
HepG2 [7] = test: Cytotoxicity expressed as the concentration that inhibited incorporation of [3H]-thymidine into cellular DNA of human hepatocellular cells (HepG2); format: functional, cell-based; procedure, shortened: as §2
HT-29 [8] = test: Cytotoxicity in the presence of beta-Glucuronidase (betaG, 5 micro g/ml) towards human colorectal cells (HT-29); format: functional, cell-based; procedure, shortened: as §1
[9] = Percentage of compound converted to 9-aminocamptothecin for hydrolysis by beta-Glucuronidase( incubated at pH 7.0 for 2 hr at 37 degrees Celsius at the concentration 0.1 ug/mL); format: ADME; conditions: buffer, pH 7, 2 h
Procedure, shortened: (§4)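 The reaction was quenched with ice-cold MeOH/5% H₃PO₄ (6/1) and centrifuged. Supernatant was analysed by reversed-phase C18 HPLC with fluorescence detection (ex 397/em 482 nm) to give the % converted to 9-aminocamptothecin.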

NCI-H928 [10] = test: Cytotoxicity in the presence of beta-Glucuronidase (betaG, 5 micro g/ml) towards human lung carcinoma cells (H928); format: functional, cell-based; procedure, shortened: as §1
[11] = Solubility is determined at pH 7.0; format: physicochemical; conditions: buffer; procedure, shortened: as §3
[12] = Percentage of compound converted to 9-aminocamptothecin for hydrolysis by beta-Glucuronidase(incubated at pH 7.0 for 2 hr at 37 degrees Celsius at the concentration 0.5 ug/mL); format: ADME; conditions: buffer, pH 7, 2 h; procedure, shortened: as §4
[13] = Percentage of compound converted to 9-aminocamptothecin for hydrolysis by beta-Glucuronidase( incubated at pH 7.0 for 2 hr at 37 degrees Celsius at the concentration 0.01 ug/mL); format: ADME; conditions: buffer, pH 7, 2 h; procedure, shortened: as §4
[14] = Percentage of compound converted to 9-aminocamptothecin for hydrolysis by beta-Glucuronidase( incubated at pH 7.0 for 2 h at 37 degrees Celsius at the concentration 0.05 ug/mL); format: ADME; conditions: buffer, pH 7, 2 h; procedure, shortened: as §4
NCI-H928 [15] = test: Cytotoxicity expressed as the concentration that inhibited incorporation of [3H]-thymidine into cellular DNA of human lung carcinoma cells (H928); format: functional, cell-based; procedure, shortened: as §2
HepG2 [16] = test: Cytotoxicity expressed as the concentration that inhibited incorporation of [3H]thymidine into cellular DNA of human hepatocellular cells (HepG2); format: functional, cell-based; procedure, shortened: as §2
HT-29 [17] = test: Cytotoxicity expressed as the concentration that inhibited incorporation of [3H]thymidine into cellular DNA of human colorectal cells (HT-29); format: functional, cell-based; procedure, shortened: as §2

| SMILES | IC50 [2] | solubility [3] | IC50 (COLO 205 [4]; colo 205) | IC50 (HepG2 [6]) | solubility [11] | IC50 (NCI-H928 [15]) | IC50 (HepG2 [16]) | IC50 (HT-29 [17]) | IC50 ([2]; Homo sapiens) | IC50 (COLO 205 [4]; Homo sapiens, COLO 205) | other results |
| --- | --- | --- | --- | --- | --- | --- | --- | --- | --- | --- | --- |
| CC[C@@]1(O)C(=O)OCc2c1cc1n(c2=O)Cc2cc3c(NC(=O)OCc4ccc(O[C@@H]5O[C@H](C(=O)[O-])[C@@H](O)[C@H](O)[C@H]5O)cc4)cccc3nc2-1.[K+] | 510 nM | 25 mg/mL | 460 nM | 6.7 nM | – | – | – | – | – | – | IC50 ([1]; Homo sapiens): 9.1 nM; IC50 (COLO 205 [5]; Homo sapiens, COLO 205): 8.2 nM; IC50 (HepG2 [7]): 280 nM; IC50 (HT-29 [8]; Homo sapiens, HT-29): 11 nM |
| CC[C@@]1(O)C(=O)OCc2c1cc1n(c2=O)Cc2cc3c(NC(=O)OCc4ccc(O[C@@H]5O[C@H](C(=O)O)[C@@H](O)[C@H](O)[C@H]5O)cc4)cccc3nc2-1 | 190 nM | 0.5 mg/mL (≈ 725 µM) | 200 nM | 2.9 nM | 110 mg/kg | 300 nM | 110 nM | 150 nM | – | – | IC50 [1]: 7.8 nM; Conversion [9]: 98%; IC50 (NCI-H928 [10]): 7.9 nM; Conversion [12]: 92%; Conversion [13]: 45%; Conversion [14]: 92%; IC50 (COLO 205 [5]; colo 205): 8 nM; IC50 (HT-29 [8]; ht-29): 6.6 nM |
| CC[C@@]1(O)C(=O)OCc2c1cc1n(c2=O)Cc2cc3c(N)cccc3nc2-1 [9-AMINOCAMPTOTHECIN] | – | 0.006 mg/mL (≈ 16.5 µM) | – | – | 0.06 mg/mL (≈ 165 µM) | 7.9 nM | 3.5 nM | 7.4 nM | 8.5 nM | 6.6 nM | – |
| CC[C@@]1(O)C(=O)OCc2c1cc1n(c2=O)Cc2cc3ccccc3nc2-1 [CAMPTOTHECIN] | – | – | – | – | – | 7.8 nM | 6.3 nM | – | 8.5 nM | 5.4 nM | – |
